From ChEMBL document CHEMBL1156530, “Novel conantokins from Conus parius venom are specific antagonists of N-methyl-D-aspartate receptors” (J Biol Chem, 2007)
Calls of active or inactive are those of the source. No cut-off for these calls is given here. Non-standard residues stand in square brackets, D forms with d. Residues, ends and D or L forms follow the SMILES beside them. Gla = N[C@@H](CC(C(=O)O)C(=O)O)C(=O)O; Hyp = O=C(O)[C@@H]1C[C@@H](O)CN1

What was measured:
[1] = target: Glutamate receptor ionotropic, NMDA 2C (Rattus norvegicus, UniProt P35439+Q00961); experiment: Inhibition of rat NMDA NR2C receptor expressed in xenopus oocytes coexpressing NMDA NR13b assessed as effect on glycine-induced current response at -70 mV by voltage clamp method; type: cell-based, Oocyte
How it was run: (§1)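 Xenopus oocytes expressing rat NR1-3b with one NR2 subunit (A–D), voltage-clamped at -70 mV. Perfusion was Mg2+-free ND96 (pH 7.2–7.5) with 0.1 mg/ml BSA. Peptide was applied in a static bath for 5–10 min; the agonist-evoked current was then expressed as % of the pre-peptide current. IC50s were taken from concentration-response curves, n ≥ 3 per point.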

[2] = target: Glutamate receptor ionotropic, NMDA 2A (Rattus norvegicus, UniProt P35439+Q00959); experiment: Inhibition of rat NMDA NR2A receptor expressed in xenopus oocytes coexpressing NMDA NR13b assessed as effect on glycine-induced current response at -70 mV by voltage clamp method; type: cell-based, Oocyte; how it was run: as §1
[3] = target: Glutamate receptor ionotropic, NMDA 2B (Rattus norvegicus, UniProt P35439+Q00960); experiment: Inhibition of rat NMDA NR2B receptor expressed in xenopus oocytes coexpressing NMDA NR13b assessed as effect on glycine-induced current response at -70 mV by voltage clamp method; type: cell-based, Oocyte; how it was run: as §1
[4] = target: Glutamate receptor ionotropic, NMDA 2D (Rattus norvegicus, UniProt P35439+Q62645); experiment: Inhibition of rat NMDA NR2D receptor expressed in xenopus oocytes coexpressing NMDA NR13b assessed as effect on glycine-induced current response at -70 mV by voltage clamp method; type: cell-based, Oocyte; how it was run: as §1
[5] = tested on: Mus musculus; experiment: Induction of hyperactivity intracranially dosed 24-day old Swiss-Webster mouse; type: functional, organism-based
How it was run: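 Intracranial injection of 2 nmol peptide in 20 μl normal saline (29-gauge needle) into 24-day-old mice (12.2–12.8 g). An equal volume of saline served as negative control. Mice were watched in cages for hyperactivity: continuous walking, excessive grooming and climbing of the cage wall.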

[6] = organism: Rattus norvegicus; experiment: Selectivity ratio, IC50 for rat NMDA NR2D receptor to IC50 for rat NMDA NR2B receptor
How it was run: (§2)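 Ratios of IC50s taken from oocyte concentration-response curves for rat NR1-3b co-expressed with NR2A, NR2B or NR2D, recorded at -70 mV in Mg2+-free ND96 with 5–10-min static-bath peptide application, n ≥ 3 per point.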

[7] = tested on: Mus musculus; experiment: Induction of sleep in intracranially dosed 10-day old Swiss-Webster mouse assessed as average onset of deep sleep at 5 nmol; type: functional
How it was run: (§3)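 Intracranial injection of synthetic peptide (0.5, 1 or 5 nmol) in 20 μl normal saline into 10-day-old Swiss-Webster mice, 2–6 per dose. Con-G served as positive control and saline as negative control. Deep-sleep onset was the time at which a mouse no longer tried to right itself after being rolled onto its back; onset times were averaged.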

[8] = tested on: Mus musculus; experiment: Induction of sleep in intracranially dosed 10-day old Swiss-Webster mouse assessed as average onset of deep sleep at 0.5 nmol; type: functional; how it was run: as §3
[9] = organism: Rattus norvegicus; experiment: Selectivity ratio, IC50 for rat NMDA NR2A receptor to IC50 for rat NMDA NR2D receptor; how it was run: as §2
[10] = tested on: Mus musculus; experiment: Induction of sleep in intracranially dosed 10-day old Swiss-Webster mouse assessed as average onset of deep sleep at 1 nmol; type: functional; how it was run: as §3
[11] = target: Glutamate receptor ionotropic, NMDA 2B (Rattus norvegicus) (UniProt Q00960); experiment: Inhibition of rat NMDA NR2B receptor expressed in xenopus oocytes coexpressing NMDA NR13b assessed as effect on glycine-induced current response at 1 uM at -70 mV by voltage clamp method; type: cell-based; details: Oocyte
How it was run: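 Oocytes expressing rat NR1-3b/NR2B, voltage-clamped at -70 mV in Mg2+-free ND96 with 0.1 mg/ml BSA. Baseline currents were recorded, followed by a 10-min static-bath buffer control. Then 1 μM peptide was applied in a static bath for 10 min, and the next agonist-evoked current was expressed as % of the pre-peptide amplitude.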

Sequence of Glutamate receptor ionotropic, NMDA 2B (Q00960 whole entry, one chain of several): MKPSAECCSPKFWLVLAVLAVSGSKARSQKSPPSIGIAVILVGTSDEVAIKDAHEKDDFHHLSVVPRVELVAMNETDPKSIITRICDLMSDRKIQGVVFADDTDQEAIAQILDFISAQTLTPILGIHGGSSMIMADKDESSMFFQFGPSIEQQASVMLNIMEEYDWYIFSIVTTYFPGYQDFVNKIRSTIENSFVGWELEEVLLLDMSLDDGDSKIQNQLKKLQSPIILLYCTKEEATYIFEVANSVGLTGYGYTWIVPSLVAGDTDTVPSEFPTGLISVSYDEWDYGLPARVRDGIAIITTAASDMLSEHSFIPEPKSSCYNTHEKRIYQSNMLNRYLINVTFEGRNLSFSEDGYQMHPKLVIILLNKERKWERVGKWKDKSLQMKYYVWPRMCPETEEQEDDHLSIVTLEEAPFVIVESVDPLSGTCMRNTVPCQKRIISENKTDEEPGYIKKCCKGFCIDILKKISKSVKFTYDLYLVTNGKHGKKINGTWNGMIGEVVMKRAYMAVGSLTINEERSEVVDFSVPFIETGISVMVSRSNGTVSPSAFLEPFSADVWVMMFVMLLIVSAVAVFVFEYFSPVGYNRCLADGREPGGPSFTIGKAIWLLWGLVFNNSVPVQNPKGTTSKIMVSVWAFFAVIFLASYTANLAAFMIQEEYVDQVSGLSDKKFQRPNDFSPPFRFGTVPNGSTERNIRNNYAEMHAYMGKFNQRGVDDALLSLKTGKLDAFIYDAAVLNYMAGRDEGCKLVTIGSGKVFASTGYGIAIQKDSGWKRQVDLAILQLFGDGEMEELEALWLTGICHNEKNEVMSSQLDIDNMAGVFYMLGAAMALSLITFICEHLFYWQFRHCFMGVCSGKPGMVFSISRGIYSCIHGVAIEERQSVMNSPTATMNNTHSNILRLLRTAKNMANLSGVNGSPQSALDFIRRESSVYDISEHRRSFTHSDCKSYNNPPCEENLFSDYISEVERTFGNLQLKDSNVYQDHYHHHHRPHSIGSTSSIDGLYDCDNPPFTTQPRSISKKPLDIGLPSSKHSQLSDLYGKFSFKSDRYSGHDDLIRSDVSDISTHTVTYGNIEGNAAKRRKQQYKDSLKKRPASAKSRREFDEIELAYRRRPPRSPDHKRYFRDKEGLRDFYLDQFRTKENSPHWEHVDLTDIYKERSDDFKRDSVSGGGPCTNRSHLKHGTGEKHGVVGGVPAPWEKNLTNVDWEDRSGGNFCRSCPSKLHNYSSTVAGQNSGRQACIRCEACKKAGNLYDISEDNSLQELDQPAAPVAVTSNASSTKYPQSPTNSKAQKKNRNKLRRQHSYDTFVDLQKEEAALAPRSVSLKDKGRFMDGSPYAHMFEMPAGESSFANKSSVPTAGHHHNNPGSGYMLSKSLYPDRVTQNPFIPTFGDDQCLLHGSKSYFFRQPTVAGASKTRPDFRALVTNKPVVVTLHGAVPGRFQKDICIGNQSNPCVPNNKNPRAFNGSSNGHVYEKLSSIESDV
Sequence of Glutamate receptor ionotropic, NMDA 2D (Q62645 whole entry, one chain of several): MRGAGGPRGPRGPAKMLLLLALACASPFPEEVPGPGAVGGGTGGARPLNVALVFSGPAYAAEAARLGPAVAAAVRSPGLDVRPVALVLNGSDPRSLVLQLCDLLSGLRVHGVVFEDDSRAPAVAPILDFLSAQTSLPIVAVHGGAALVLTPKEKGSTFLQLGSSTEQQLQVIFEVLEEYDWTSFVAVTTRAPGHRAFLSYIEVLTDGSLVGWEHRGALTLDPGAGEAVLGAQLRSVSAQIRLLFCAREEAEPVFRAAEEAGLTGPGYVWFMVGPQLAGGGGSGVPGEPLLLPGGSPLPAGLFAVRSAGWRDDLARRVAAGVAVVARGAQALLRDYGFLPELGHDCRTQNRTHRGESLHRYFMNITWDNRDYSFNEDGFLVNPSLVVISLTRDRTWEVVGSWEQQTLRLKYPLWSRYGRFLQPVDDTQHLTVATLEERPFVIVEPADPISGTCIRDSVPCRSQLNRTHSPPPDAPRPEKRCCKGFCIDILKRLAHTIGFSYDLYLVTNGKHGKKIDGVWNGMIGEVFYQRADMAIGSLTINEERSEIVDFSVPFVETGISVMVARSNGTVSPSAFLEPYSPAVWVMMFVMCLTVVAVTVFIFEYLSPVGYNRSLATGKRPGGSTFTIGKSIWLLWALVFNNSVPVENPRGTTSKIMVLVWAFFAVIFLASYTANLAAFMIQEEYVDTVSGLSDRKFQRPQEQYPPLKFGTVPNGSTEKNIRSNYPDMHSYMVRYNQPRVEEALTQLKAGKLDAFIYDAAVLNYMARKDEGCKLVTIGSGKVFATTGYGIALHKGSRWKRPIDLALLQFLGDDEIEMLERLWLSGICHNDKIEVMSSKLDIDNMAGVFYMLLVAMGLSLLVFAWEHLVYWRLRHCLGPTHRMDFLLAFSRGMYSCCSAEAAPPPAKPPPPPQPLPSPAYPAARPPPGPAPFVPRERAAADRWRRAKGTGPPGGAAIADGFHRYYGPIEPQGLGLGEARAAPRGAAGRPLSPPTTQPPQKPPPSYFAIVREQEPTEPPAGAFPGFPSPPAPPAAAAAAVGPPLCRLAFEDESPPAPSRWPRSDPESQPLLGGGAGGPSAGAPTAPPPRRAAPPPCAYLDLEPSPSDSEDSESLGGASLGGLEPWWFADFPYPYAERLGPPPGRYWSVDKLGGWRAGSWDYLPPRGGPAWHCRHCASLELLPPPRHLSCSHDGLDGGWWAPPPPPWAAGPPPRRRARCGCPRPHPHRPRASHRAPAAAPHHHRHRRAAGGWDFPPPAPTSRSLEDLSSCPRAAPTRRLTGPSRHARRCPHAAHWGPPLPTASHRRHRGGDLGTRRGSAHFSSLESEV
Sequence of Glutamate receptor ionotropic, NMDA 2A (Q00959 whole entry, one chain of several): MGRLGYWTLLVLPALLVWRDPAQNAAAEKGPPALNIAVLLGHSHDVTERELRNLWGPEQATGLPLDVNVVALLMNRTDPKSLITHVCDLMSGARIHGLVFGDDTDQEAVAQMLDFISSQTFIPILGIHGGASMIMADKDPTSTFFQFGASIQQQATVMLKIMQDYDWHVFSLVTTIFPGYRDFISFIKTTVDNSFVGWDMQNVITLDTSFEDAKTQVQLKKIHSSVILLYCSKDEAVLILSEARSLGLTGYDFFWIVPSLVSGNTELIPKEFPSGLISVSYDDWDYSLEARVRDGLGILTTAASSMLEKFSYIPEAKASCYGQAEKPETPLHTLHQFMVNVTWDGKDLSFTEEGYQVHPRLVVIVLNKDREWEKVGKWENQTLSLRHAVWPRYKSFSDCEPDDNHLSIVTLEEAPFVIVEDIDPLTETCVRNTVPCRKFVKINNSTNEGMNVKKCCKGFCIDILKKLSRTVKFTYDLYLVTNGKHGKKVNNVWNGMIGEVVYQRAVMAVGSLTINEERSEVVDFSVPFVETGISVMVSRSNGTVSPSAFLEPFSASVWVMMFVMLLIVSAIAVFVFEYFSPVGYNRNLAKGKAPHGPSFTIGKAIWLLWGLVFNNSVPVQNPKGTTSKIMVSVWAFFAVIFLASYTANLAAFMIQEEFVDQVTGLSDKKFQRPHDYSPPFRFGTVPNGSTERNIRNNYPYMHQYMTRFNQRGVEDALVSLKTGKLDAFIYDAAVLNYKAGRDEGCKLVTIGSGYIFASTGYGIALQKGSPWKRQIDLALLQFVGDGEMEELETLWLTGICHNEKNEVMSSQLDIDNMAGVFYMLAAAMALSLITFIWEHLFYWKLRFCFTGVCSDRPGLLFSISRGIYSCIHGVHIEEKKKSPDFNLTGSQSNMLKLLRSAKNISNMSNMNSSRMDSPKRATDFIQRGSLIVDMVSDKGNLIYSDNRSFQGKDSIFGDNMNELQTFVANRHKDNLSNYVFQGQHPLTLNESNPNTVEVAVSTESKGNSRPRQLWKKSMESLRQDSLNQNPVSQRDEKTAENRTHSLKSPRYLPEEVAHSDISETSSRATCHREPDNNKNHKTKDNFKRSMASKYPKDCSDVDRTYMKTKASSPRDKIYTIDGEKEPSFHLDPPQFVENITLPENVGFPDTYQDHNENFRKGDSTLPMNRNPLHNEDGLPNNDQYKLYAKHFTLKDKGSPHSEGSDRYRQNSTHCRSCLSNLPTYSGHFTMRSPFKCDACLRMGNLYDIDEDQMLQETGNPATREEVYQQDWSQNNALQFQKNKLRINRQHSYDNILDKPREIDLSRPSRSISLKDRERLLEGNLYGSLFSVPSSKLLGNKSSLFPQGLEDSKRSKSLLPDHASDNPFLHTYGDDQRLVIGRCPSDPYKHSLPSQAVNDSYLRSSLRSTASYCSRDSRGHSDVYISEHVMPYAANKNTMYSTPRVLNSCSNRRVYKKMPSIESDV

Compound	IC50 [1]	IC50 [2]	IC50 [3]	IC50 [4]	Activity [5]	Ratio IC50 [6]	Activity [7]	Activity [8]	Ratio IC50 [9]	Activity [10]	Activity [11]
CC[C@H](C)[C@H](NC(=O)[C@H](CCCCN)NC(=O)CNC(=O)[C@H](Cc1ccc(O)cc1)NC(=O)[C@H](CCCCN)NC(=O)[C@H](CC(C)C)NC(=O)[C@H](CCC(N)=O)NC(=O)[C@H](Cc1ccc(O)cc1)NC(=O)[C@H](CC(C(=O)O)C(=O)O)NC(=O)[C@H](CCCN=C(N)N)NC(=O)[C@@H](NC(=O)[C@H](C)NC(=O)[C@H](CC(C(=O)O)C(=O)O)NC(=O)[C@H](C)NC(=O)[C@H](Cc1ccc(O)cc1)NC(=O)[C@H](CC(C(=O)O)C(=O)O)NC(=O)[C@@H]1C[C@@H](O)CN1C(=O)[C@H](CCC(=O)O)NC(=O)[C@@H](N)CC(=O)O)[C@@H](C)CC)C(=O)O (H-DE[Hyp][Gla]YA[Gla]AIR[Gla]YQLKYGKI-OH)	≥ 10 µM	> 10 µM	0.5 µM	1 µM	–	–	–	–	–	–	–
CC[C@H](C)[C@H](NC(=O)[C@H](CCCCN)NC(=O)CNC(=O)[C@H](Cc1ccc(O)cc1)NC(=O)[C@H](CCCCN)NC(=O)[C@H](CC(C)C)NC(=O)[C@H](CCC(N)=O)NC(=O)[C@H](Cc1ccc(O)cc1)NC(=O)[C@H](CC(C(=O)O)C(=O)O)NC(=O)[C@H](CCCNC(=N)N)NC(=O)[C@@H](NC(=O)[C@H](C)NC(=O)[C@H](CC(C(=O)O)C(=O)O)NC(=O)[C@H](C)NC(=O)[C@H](Cc1ccc(O)cc1)NC(=O)[C@H](CC(C(=O)O)C(=O)O)NC(=O)[C@@H]1C[C@@H](O)CN1C(=O)[C@H](CCC(=O)O)NC(=O)[C@@H](N)CC(=O)O)[C@@H](C)CC)C(=O)O (H-DE[Hyp][Gla]YA[Gla]AIR[Gla]YQLKYGKI-OH)	–	–	–	–	Active	2	9.7 min	17.5 min	> 10	14 min	–
CC[C@H](C)[C@H](NC(=O)[C@H](CCCCN)NC(=O)CNC(=O)[C@H](Cc1cnc[nH]1)NC(=O)[C@@H](NC(=O)[C@H](CC(C)C)NC(=O)[C@H](CCC(N)=O)NC(=O)[C@H](Cc1ccc(O)cc1)NC(=O)[C@H](CC(C(=O)O)C(=O)O)NC(=O)[C@H](CCCNC(=N)N)NC(=O)[C@@H](NC(=O)CNC(=O)[C@H](CC(C(=O)O)C(=O)O)NC(=O)[C@H](C)NC(=O)[C@H](Cc1ccc(O)cc1)NC(=O)[C@H](CC(C(=O)O)C(=O)O)NC(=O)[C@H](CC(=O)O)NC(=O)[C@H](CCC(=O)O)NC(=O)CN)[C@@H](C)CC)[C@@H](C)CC)C(=O)O (H-GED[Gla]YA[Gla]GIR[Gla]YQLIHGKI-OH)	≥ 10 µM	> 10 µM	0.2 µM	1 µM	Active	5	9 min	18 min	> 10	12.2 min	Active
CC(C)C[C@H](NC(=O)CNC(=O)[C@H](CC(C(=O)O)C(=O)O)NC(=O)[C@H](C)NC(=O)[C@H](Cc1c[nH]c2ccccc12)NC(=O)[C@H](CCCCN)NC(=O)[C@H](C)NC(=O)[C@@H](NC(=O)[C@H](CC(C(=O)O)C(=O)O)NC(=O)[C@@H]1C[C@@H](O)CN1C(=O)[C@H](CCC(=O)O)NC(=O)CN)C(C)C)C(=O)N[C@@H](CCCN=C(N)N)C(=O)N[C@@H](CC(C(=O)O)C(=O)O)C(=O)N[C@@H](CCCCN)C(=O)N[C@@H](C)C(=O)N[C@@H](C)C(=O)N[C@@H](CO)C(=O)N[C@@H](CC(N)=O)C(N)=O (H-GE[Hyp][Gla]VAKWA[Gla]GLR[Gla]KAASN-NH2)	≥ 10 µM	> 10 µM	0.5 µM	8 µM	–	–	–	–	–	–	–
CC(C)C[C@H](NC(=O)CNC(=O)[C@H](CC(C(=O)O)C(=O)O)NC(=O)[C@H](C)NC(=O)[C@H](Cc1c[nH]c2ccccc12)NC(=O)[C@H](CCCCN)NC(=O)[C@H](C)NC(=O)[C@@H](NC(=O)[C@H](CC(C(=O)O)C(=O)O)NC(=O)[C@@H]1C[C@@H](O)CN1C(=O)[C@H](CCC(=O)O)NC(=O)CN)C(C)C)C(=O)N[C@@H](CCCNC(=N)N)C(=O)N[C@@H](CC(C(=O)O)C(=O)O)C(=O)N[C@@H](CCCCN)C(=O)N[C@@H](C)C(=O)N[C@@H](C)C(=O)N[C@@H](CO)C(=O)N[C@@H](CC(N)=O)C(N)=O (H-GE[Hyp][Gla]VAKWA[Gla]GLR[Gla]KAASN-NH2)	–	–	–	–	Active	16	10.7 min	21 min	> 10	16.5 min	–
CC[C@H](C)[C@H](NC(=O)[C@H](CC(N)=O)NC(=O)[C@H](CC(C(=O)O)C(=O)O)NC(=O)[C@H](CCCNC(=N)N)NC(=O)[C@H](C)NC(=O)[C@H](CC(C)C)NC(=O)[C@H](CC(C(=O)O)C(=O)O)NC(=O)[C@H](C)NC(=O)[C@H](C)NC(=O)[C@H](CCSC)NC(=O)[C@H](CCCCN)NC(=O)[C@H](C)NC(=O)[C@@H](NC(=O)[C@H](CC(C(=O)O)C(=O)O)NC(=O)[C@H](CC(C(=O)O)C(=O)O)NC(=O)[C@H](CCC(=O)O)NC(=O)CN)C(C)C)C(=O)N[C@@H](C)C(=O)N[C@@H](CCCCN)C(=O)NCC(=O)N[C@@H](CS)C(=O)N[C@@H](CCCCN)C(=O)N[C@H](C(=O)N[C@@H](CC(N)=O)C(=O)N[C@@H](CS)C(=O)N[C@@H](Cc1ccc(O)cc1)C(=O)N1CCC[C@H]1C(=O)O)C(C)C [CONANTOKIN-R]	7 µM	1 µM	1 µM	> 10 µM	–	> 10	–	–	< 0.1	–	–
